Reference: ChEMBL document CHEMBL3784921, “Mimicking of Arginine by Functionalized N(ω)-Carbamoylated Arginine As a New Broadly Applicable Approach to Labeled Bioactive Peptides: High Affinity Angiotensin, Neuropeptide Y, Neuropeptide FF, and Neurotensin Receptor Ligands As Examples” (J Med Chem, 2016)
*1 amine or outer side, *2 acyl side, *3 side chain or, on linkers, in order; H or OH if unused. Where a SMILES comes first, the peptide text is derived from it. Bridges are numbered along the chain shown (N, C = ends). Roman numbers before positions name the chains, in order. [ ]: non-standard residue; d: D form. X1 = CCC(=O)NCCCCNC(=O)/N=C(\N)NCCC[C@H](N[*:1])C(=O)[*:2]; X2 = NCCCCNC(=O)/N=C(\N)NCCC[C@H](N[*:1])C(=O)[*:2]; Suberoyl = O=C(CCCCCCC(=O)[*:2])[*:1]

How the values were obtained:
[1] = molecular target: T1, Type-1 angiotensin II receptor (Homo sapiens, UniProt P30556); experiment: Displacement of [3H]-Angiotensin 2 from human AT1 receptor transfected in CHOK1 cells preincubated for 30 mins with bovine serum albumin followed by radioligand addition by liquid scintillation counting; type: cell-based, CHO-K1
T1 sequence (P30556 whole entry): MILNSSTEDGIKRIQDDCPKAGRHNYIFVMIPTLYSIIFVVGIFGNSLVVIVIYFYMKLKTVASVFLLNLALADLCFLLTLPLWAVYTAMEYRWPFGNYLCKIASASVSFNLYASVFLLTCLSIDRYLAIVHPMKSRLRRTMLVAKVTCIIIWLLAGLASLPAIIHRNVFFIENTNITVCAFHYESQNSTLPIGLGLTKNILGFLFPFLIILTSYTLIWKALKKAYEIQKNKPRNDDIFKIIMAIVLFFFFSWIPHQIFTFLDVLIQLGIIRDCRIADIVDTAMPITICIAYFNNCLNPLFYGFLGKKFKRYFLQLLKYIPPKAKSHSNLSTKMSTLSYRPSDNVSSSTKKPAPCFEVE

[2] = molecular target: T1, Type-1 angiotensin II receptor; experiment: Displacement of [3H]-Asp-{Nomega-[N-(4-propanoylaminobutyl)aminocarbonyl]}Arg-ValTyr-Ile-His-Pro-Phe-OH Tris(hydrotrifluoroacetate) from human AT1 receptor transfected in CHO cells co-expressing Galpha16-mtAEQ after 2 hrs by liquid scintillation counting; type: cell-based
[3] = molecular target: T2, Neurotensin receptor type 1 (Homo sapiens, UniProt P30989); experiment: biochemical
[4] = molecular target: T2, Neurotensin receptor type 1; experiment: biochemical; remark: listed apart in the source
[5] = molecular target: T2, Neurotensin receptor type 1; experiment: Binding affinity to human NTSR1 receptor transfected in CHO cells co-expressing Galpha16-mtAEQ after 2 hrs by liquid scintillation counting; type: cell-based
[6] = Chemical stability of compound at 120 uM at pH 7 at 21 degC after 24 to 48 hrs by reversed-phase HPLC analysis; type: physicochemical; conditions: buffer, pH 7, 120 µM
Procedure, shortened: (§1)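 Peptide incubated in phosphate buffer (PBS), pH 7.0, 21 °C, for 24 or 48 h. Remaining intact peptide assessed by reversed-phase HPLC chromatograms.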

[7] = Chemical stability of compound at 150 uM at pH 7 at 21 degC after 24 to 48 hrs by reversed-phase HPLC analysis; type: physicochemical; conditions: buffer, pH 7, 150 µM
Procedure, shortened: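 Peptide incubated in phosphate buffer (PBS), pH 7.0, 21 °C, for 24 or 48 h. Remaining intact peptide assessed from reversed-phase HPLC chromatograms.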

[8] = Binding affinity to AT1 receptor natively expressed in rat mesangial cells; type: cell-based
[9] = molecular target: T1, Type-1 angiotensin II receptor; experiment: biochemical
[10] = Drug degradation in CHO cells expressing human AT1 receptor at 50 uM after 2 hrs by reversed-phase HPLC analysis; type: ADME, cell-based, Cricetulus griseus; conditions: chinese hamster, read-out: Drug degradation
Procedure, shortened: (§2)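 Stability tested under binding-assay conditions for up to 6 h: AT1 ligands with CHO-hAT1 cells and NTSR1 ligands with HT-29 cells. Samples analysed by reversed-phase HPLC chromatography.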

[11] = Drug degradation in CHO cells expressing human AT1 receptor at 50 uM after 6 hrs by reversed-phase HPLC analysis; type: ADME, cell-based, Cricetulus griseus; conditions: chinese hamster, read-out: Drug degradation; procedure, shortened: as §2
[12] = Chemical stability of compound at 200 uM at pH 7 at 21 degC after 24 to 48 hrs by reversed-phase HPLC analysis; type: physicochemical; conditions: buffer, pH 7, 200 µM; procedure, shortened: as §1
[13] = molecular target: T1, Type-1 angiotensin II receptor; experiment: Agonist activity at human AT1 receptor transfected in CHO cells co-expressing Galpha16-mtAEQ assessed as induction of intracellular Ca2+ mobilization by bioluminescence assay; type: functional, cell-based
[14] = molecular target: T2, Neurotensin receptor type 1; experiment: Agonist activity at NTSR1 in human HT-29 cells assessed as induction of intracellular Ca2+ mobilization by fura-2 dye-based spectrofluorimetric analysis; type: functional, cell-based
[15] = Drug degradation in human HT-29 cells at 50 uM after 2 hrs by reversed-phase HPLC analysis; type: ADME, cell-based; conditions: read-out: Drug degradation; procedure, shortened: as §2
[16] = molecular target: T2, Neurotensin receptor type 1; experiment: Displacement of [3H]-{Nomega-[N-(4-propanoylaminobutyl)aminocarbonyl]}Arg-Arg-ProTyr-Ile-Leu-OH Tris(hydrotrifluoroacetate) from NTSR1 in human HT-29 cells after 2 hrs by liquid scintillation counting; type: cell-based
[17] = Drug degradation in human HT-29 cells at 50 uM after 6 hrs by reversed-phase HPLC analysis; type: ADME, cell-based; conditions: read-out: Drug degradation; procedure, shortened: as §2
[18] = molecular target: Neurotensin receptor type 2 (Homo sapiens, UniProt O95665); experiment: Displacement of [3H]NT(8 to 13 residues) from human NTSR2 expressed in HEK293 cell membranes
[19] = molecular target: T2, Neurotensin receptor type 1; experiment: Displacement of [3H]-{Nomega-[N-(4-propanoylaminobutyl)aminocarbonyl]}Arg-Arg-ProTyr-Ile-Leu-OH Tris(hydrotrifluoroacetate) from human NTSR1 transfected in CHO cells co-expressing Galpha16-mtAEQ after 2 hrs by liquid scintillation counting; type: cell-based
[20] = molecular target: Neuropeptide Y receptor type 4 (Homo sapiens, UniProt P50391); experiment: Displacement of S0586[K4]hpp from human NPY4 receptor expressed in CHO cells co-expressing Gqi5-mtAEQ by flow cytometric analysis; type: cell-based
[21] = molecular target: T3, Neuropeptide FF receptor 2 (Homo sapiens, UniProt Q9Y5X5); experiment: Displacement of [3H]EYE from human NPFF2 receptor expressed in CHO cell membranes after 1 hr by liquid scintillation spectrophotometric counting
[22] = molecular target: T3, Neuropeptide FF receptor 2; experiment: Binding affinity to human NPFF2 receptor expressed in CHO cell membranes after 1 hr by liquid scintillation spectrophotometric counting

T2 sequence (P30989 whole entry): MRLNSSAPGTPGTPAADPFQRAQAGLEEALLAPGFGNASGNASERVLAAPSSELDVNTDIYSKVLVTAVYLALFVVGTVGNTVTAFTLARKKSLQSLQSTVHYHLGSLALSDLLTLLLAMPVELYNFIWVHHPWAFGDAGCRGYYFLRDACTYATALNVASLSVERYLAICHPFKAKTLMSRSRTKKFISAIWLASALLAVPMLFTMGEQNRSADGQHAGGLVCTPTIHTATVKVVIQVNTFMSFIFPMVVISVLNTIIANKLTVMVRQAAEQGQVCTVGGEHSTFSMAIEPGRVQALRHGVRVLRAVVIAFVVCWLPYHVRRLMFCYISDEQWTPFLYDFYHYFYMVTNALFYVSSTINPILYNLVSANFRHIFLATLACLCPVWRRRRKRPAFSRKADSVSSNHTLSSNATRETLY
Sequence of Neuropeptide Y receptor type 4 (P50391 whole entry): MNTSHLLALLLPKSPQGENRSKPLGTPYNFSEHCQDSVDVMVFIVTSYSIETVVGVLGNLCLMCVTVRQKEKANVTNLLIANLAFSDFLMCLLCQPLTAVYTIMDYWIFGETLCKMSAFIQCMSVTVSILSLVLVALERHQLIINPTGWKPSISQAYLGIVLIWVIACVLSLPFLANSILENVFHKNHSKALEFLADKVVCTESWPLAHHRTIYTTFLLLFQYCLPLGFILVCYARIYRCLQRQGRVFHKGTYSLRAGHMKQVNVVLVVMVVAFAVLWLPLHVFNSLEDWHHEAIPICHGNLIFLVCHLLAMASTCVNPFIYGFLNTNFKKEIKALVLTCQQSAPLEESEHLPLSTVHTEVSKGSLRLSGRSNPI
T3 sequence (Q9Y5X5 whole entry): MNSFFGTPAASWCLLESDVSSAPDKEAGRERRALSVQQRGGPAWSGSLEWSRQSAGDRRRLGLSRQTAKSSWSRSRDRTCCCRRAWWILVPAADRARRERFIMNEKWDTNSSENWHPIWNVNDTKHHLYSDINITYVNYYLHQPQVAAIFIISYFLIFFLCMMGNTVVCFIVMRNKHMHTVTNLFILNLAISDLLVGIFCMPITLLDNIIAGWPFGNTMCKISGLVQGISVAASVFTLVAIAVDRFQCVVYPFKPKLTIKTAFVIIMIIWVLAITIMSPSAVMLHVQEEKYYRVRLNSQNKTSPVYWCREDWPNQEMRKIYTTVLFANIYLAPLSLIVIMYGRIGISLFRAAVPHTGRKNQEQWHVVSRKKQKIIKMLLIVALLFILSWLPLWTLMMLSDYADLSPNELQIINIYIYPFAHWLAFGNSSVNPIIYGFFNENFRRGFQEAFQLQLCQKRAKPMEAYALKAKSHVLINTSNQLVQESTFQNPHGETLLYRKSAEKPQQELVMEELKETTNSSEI
Sequence of Neurotensin receptor type 2 (O95665 whole entry, the tested form may be a part): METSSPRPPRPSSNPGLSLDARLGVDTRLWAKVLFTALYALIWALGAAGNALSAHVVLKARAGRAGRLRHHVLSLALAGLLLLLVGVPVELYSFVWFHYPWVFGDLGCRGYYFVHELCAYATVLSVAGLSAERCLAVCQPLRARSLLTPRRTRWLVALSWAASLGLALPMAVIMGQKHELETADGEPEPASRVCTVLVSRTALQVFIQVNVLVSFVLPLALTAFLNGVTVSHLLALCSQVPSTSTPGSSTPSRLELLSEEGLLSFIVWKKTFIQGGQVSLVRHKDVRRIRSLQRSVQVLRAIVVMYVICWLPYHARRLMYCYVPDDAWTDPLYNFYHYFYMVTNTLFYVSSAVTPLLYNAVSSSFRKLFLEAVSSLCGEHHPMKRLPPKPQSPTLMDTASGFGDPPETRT

In the case of CCOc1nc2cccc(C(=O)O)c2n1Cc1ccc(-c2ccccc2-c2nnn[nH]2)cc1, the IC50 [1] is reported as 0.69 nM, the IC50 [2] is reported as 10.7 nM and the Ki [2] is reported as 3.5 nM.
For O=C(O)C(F)(F)F.O=C(O)C(F)(F)F.O=C(O)C(F)(F)F.[3H]CC([3H])C(=O)NCCCCNC(=O)/N=C(\N)NCCC[C@H](N)C(=O)N[C@@H](CCCNC(=N)N)C(=O)N1CCC[C@H]1C(=O)N[C@@H](Cc1ccc(O)cc1)C(=O)N[C@H](C(=O)N[C@@H](CC(C)C)C(=O)O)[C@@H](C)CC (stereo partly drawn), the Kd [3] was 0.51 nM, the Kd [4] was 0.44 nM and the Kd [5] was 0.58 nM.
With CC[C@H](C)[C@H](NC(=O)[C@H](Cc1ccc(O)cc1)NC(=O)[C@@H](NC(=O)[C@H](CCCN/C(N)=N/C(=O)NCCCCNC(=O)CCCCC[n+]1cc(S(=O)(=O)[O-])ccc1/C=C/c1cc2ccc(N(CC)CC)cc2oc1=O)NC(=O)[C@@H](N)CC(=O)O)C(C)C)C(=O)N[C@@H](Cc1cnc[nH]1)C(=O)N1CCC[C@H]1C(=O)N[C@@H](Cc1ccccc1)C(=O)O.O=C(O)C(F)(F)F.O=C(O)C(F)(F)F.O=C(O)C(F)(F)F the Stability [6] was “Stable”.
With CC[C@H](C)[C@H](NC(=O)[C@H](Cc1ccc(O)cc1)NC(=O)[C@@H]1CCCN1C(=O)[C@H](CCCNC(=N)N)NC(=O)[C@@H](N)CCCN/C(N)=N/C(=O)NCCCCNC(=O)CCCCC[n+]1cc(S(=O)(=O)[O-])ccc1/C=C/c1cc2ccc(N(CC)CC)cc2oc1=O)C(=O)N[C@@H](CC(C)C)C(=O)O.O=C(O)C(F)(F)F.O=C(O)C(F)(F)F.O=C(O)C(F)(F)F the Stability [7] was “Stable”.
In the case of O=C(O)C(F)(F)F.O=C(O)C(F)(F)F.O=C(O)C(F)(F)F.[3H]CC([3H])C(=O)NCCCCNC(=O)/N=C(\N)NCCC[C@H](NC(=O)[C@@H](N)CC(=O)O)C(=O)N[C@H](C(=O)N[C@@H](Cc1ccc(O)cc1)C(=O)N[C@H](C(=O)N[C@@H](Cc1cnc[nH]1)C(=O)N1CCC[C@H]1C(=O)N[C@@H](Cc1ccccc1)C(=O)O)[C@@H](C)CC)C(C)C (stereo partly drawn), the Kd [8] is reported as 1.5 nM and the Kd [9] is reported as 0.94 nM.
CCC(=O)NCCOCCOCCNC(=O)/N=C(\N)NCCC[C@H](NC(=O)[C@@H](N)CC(=O)O)C(=O)N[C@H](C(=O)N[C@@H](Cc1ccc(O)cc1)C(=O)N[C@H](C(=O)N[C@@H](Cc1cnc[nH]1)C(=O)N1CCC[C@H]1C(=O)N[C@@H](Cc1ccccc1)C(=O)O)[C@@H](C)CC)C(C)C gave a metabolised at 2 h, 50 µM [10] of under 5.5%.
With CC[C@H](C)[C@H](NC(=O)[C@H](Cc1ccc(O)cc1)NC(=O)[C@@H]1CCCN1C(=O)[C@H](CCCNC(=N)N)NC(=O)[C@@H](N)CCCN/C(N)=N/C(=O)NCCCCNC(=O)CCCCCN1\C(=C/C=C/C=C/C2=[N+](C)c3ccccc3C2(C)C)C(C)(C)c2ccccc21)C(=O)N[C@@H](CC(C)C)C(=O)O.O=C(O)C(F)(F)F.O=C(O)C(F)(F)F.O=C(O)C(F)(F)F.O=C(O)C(F)(F)F.[Br-] the Stability [7] was “Stable”.
For CC[C@H](C)[C@H](NC(=O)[C@H](Cc1ccc(O)cc1)NC(=O)[C@@H](NC(=O)[C@H](CCCN/C(N)=N/C(=O)NCCCCNC(=O)CCCCCN1\C(=C/C=C/C=C/C2=[N+](C)c3ccccc3C2(C)C)C(C)(C)c2ccccc21)NC(=O)[C@@H](N)CC(=O)O)C(C)C)C(=O)N[C@@H](Cc1cnc[nH]1)C(=O)N1CCC[C@H]1C(=O)N[C@@H](Cc1ccccc1)C(=O)O.O=C(O)C(F)(F)F.O=C(O)C(F)(F)F.O=C(O)C(F)(F)F.O=C(O)C(F)(F)F.[Br-], the Stability [6] was “Stable”.
With CCC(=O)NCCCCNC(=O)/N=C(\N)NCCC[C@H](NC(=O)[C@@H](N)CC(=O)O)C(=O)N[C@H](C(=O)N[C@@H](Cc1ccc(O)cc1)C(=O)N[C@H](C(=O)N[C@@H](Cc1cnc[nH]1)C(=O)N1CCC[C@H]1C(=O)N[C@@H](Cc1ccccc1)C(=O)O)[C@@H](C)CC)C(C)C.O=C(O)C(F)(F)F.O=C(O)C(F)(F)F.O=C(O)C(F)(F)F (H-D[X1]VYIHPF-OH) the metabolised at 6 h, 50 µM [11] was under 2%, the metabolised at 2 h, 50 µM [10] was under 5.5% and the Stability [12] was “Stable”. The EC50 [13] was 1.1 nM, the IC50 [2] was 2.19 nM and the Ki [2] was 0.71 nM.
For CCC(=O)NCCCCNC(=O)/N=C(\N)NCCC[C@H](N)C(=O)N[C@@H](CCCNC(=N)N)C(=O)N1CCC[C@H]1C(=O)N[C@@H](Cc1ccc(O)cc1)C(=O)N[C@H](C(=O)N[C@@H](CC(C)C)C(=O)O)[C@@H](C)CC.O=C(O)C(F)(F)F.O=C(O)C(F)(F)F.O=C(O)C(F)(F)F (H-[X1]RPYIL-OH), the EC50 ([14]; read-out: EC50) was 2 nM, the metabolised at 2 h, 50 µM [15] was under 4% and the IC50 [16] was 1.35 nM. For the same molecule, the Ki [16] was 0.47 nM, the metabolised at 6 h, 50 µM [17] was under 4% and the Ki [18] was 2.5 nM. The Ki [19] was 0.63 nM and the Stability [12] was “Stable”.
CC[C@H](C)[C@H](NC(=O)[C@H](Cc1ccc(O)cc1)NC(=O)[C@@H]1CCCN1C(=O)[C@H](CCCNC(=N)N)NC(=O)[C@@H](N)CCCN/C(N)=N/C(=O)NCCCCN)C(=O)N[C@@H](CC(C)C)C(=O)O.O=C(O)C(F)(F)F.O=C(O)C(F)(F)F.O=C(O)C(F)(F)F.O=C(O)C(F)(F)F (H-[X2]RPYIL-OH) gave an EC50 ([14]; read-out: EC50) of 1.7 nM, an EC50 ([14]; read-out: pEC50 (converted)) of 1.55 nM and an IC50 [16] of 1.35 nM. It also gave a Ki [16] of 0.47 nM, a Ki [18] of 0.74 nM and a Ki [19] of 0.69 nM. The Stability [12] was “Stable”.
With CCC(=O)NCCCCNC(=O)/N=C(\N)NCCC[C@H](NC(=O)[C@H](Cc1ccc(O)cc1)NC(=O)CCCCCCC(=O)N[C@@H](Cc1ccc(O)cc1)C(=O)N[C@@H](CCCNC(=N)N)C(=O)N[C@@H](CC(C)C)C(=O)N[C@@H](CCCNC(=N)N)C(=O)N[C@@H](Cc1ccc(O)cc1)C(N)=O)C(=O)N[C@@H](CC(C)C)C(=O)N[C@@H](CCCNC(=N)N)C(=O)N[C@@H](Cc1ccc(O)cc1)C(N)=O (I: Y[X1]LRY-NH2 / II: YRLRY-NH2; linker I:N-II:N via Suberoyl) the Ki [20] was 3.6 nM.
CC(C)C[C@H](NC(=O)[C@H](CCCNC(=N)N)NC(=O)[C@H](Cc1ccc(O)cc1)NC(=O)CCCCCCC(=O)N[C@@H](Cc1ccc(O)cc1)C(=O)N[C@@H](CCCN/C(N)=N/C(=O)NCCCCN)C(=O)N[C@@H](CC(C)C)C(=O)N[C@@H](CCCNC(=N)N)C(=O)N[C@@H](Cc1ccc(O)cc1)C(N)=O)C(=O)N[C@@H](CCCNC(=N)N)C(=O)N[C@@H](Cc1ccc(O)cc1)C(N)=O (I: Y[X2]LRY-NH2 / II: YRLRY-NH2; linker I:N-II:N via Suberoyl) showed a Ki [20] of 1.5 nM.
Work on H-EYWSLAAPQRF-NH2 yielded a Ki [21] of 0.53 nM and a Kd [22] of 0.54 nM.
